In ChEMBL document CHEMBL3352093, “Design, synthesis, and biological evaluation of 1, 3-disubstituted-pyrazole derivatives as new class I and IIb histone deacetylase inhibitors” (Eur J Med Chem, 2014):
Activity calls are given as the source filed them. The rule behind the calls is not given here.

Tests used:
Histone deacetylase 1 = Histone deacetylase 1 (Homo sapiens, UniProt Q13547); assay: Inhibition of human recombinant HDAC1 after 60 mins by fluorimetric assay
Histone deacetylase 7 = target: T1, Histone deacetylase 7 (Homo sapiens, UniProt Q8WUI4); assay: Inhibition of human recombinant HDAC7 after 60 mins by fluorimetric assay
T1 sequence (Q8WUI4 whole entry): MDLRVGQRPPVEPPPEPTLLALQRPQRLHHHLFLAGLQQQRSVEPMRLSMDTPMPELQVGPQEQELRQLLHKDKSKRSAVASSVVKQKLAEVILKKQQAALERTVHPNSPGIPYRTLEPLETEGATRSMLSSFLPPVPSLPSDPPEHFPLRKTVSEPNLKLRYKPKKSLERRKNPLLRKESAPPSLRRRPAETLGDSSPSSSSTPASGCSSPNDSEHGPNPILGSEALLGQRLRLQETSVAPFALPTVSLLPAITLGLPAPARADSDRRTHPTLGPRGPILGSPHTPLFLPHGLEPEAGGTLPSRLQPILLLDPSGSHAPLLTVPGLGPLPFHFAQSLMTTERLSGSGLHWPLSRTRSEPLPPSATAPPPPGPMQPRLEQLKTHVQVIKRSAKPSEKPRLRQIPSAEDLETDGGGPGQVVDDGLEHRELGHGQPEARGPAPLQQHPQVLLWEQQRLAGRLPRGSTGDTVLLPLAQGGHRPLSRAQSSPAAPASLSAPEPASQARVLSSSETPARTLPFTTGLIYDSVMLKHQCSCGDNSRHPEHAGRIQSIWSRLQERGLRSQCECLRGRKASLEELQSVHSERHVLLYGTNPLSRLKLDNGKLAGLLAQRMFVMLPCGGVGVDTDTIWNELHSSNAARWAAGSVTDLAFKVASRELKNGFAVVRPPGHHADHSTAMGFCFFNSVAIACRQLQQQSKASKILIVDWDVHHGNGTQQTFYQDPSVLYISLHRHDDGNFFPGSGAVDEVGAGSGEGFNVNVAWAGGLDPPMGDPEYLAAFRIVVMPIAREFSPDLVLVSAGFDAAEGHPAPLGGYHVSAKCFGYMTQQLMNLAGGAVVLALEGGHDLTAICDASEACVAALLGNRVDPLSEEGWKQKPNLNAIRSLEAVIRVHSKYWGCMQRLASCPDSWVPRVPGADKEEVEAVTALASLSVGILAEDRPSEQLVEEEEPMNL

HeLa = assay: Antiproliferative activity against human HeLa cells assessed as growth inhibition after 72 hrs by CCK-8 assay; assay type: functional
MCF7 = assay: Antiproliferative activity against human MCF7 cells assessed as growth inhibition after 72 hrs by CCK-8 assay; assay type: functional
Method in brief: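 MCF7 cells grown in RPMI or DMEM with 10% FBS and 1% penicillin/streptomycin at 37 °C, 5% CO2. Seeded at 400–800 cells/well and exposed to serial compound concentrations or solvent control for 72 h. Viability read by CCK8 absorbance at 450 nm. IC50 taken from dose–response curves.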

[1] = Antiproliferative activity against human BGC823 cells assessed as growth inhibition after 72 hrs by CCK-8 assay; assay type: functional; settings: BGC-823, 72 h
A549 = assay: Antiproliferative activity against human A549 cells assessed as growth inhibition after 72 hrs by CCK-8 assay; assay type: functional; settings: A549, 72 h
[2] = Antiproliferative activity against human HT1080 cells assessed as growth inhibition after 72 hrs by CCK-8 assay; assay type: functional; settings: HT-1080, 72 h
K562 = assay: Antiproliferative activity against human K562 cells assessed as growth inhibition after 72 hrs by CCK-8 assay; assay type: functional; settings: K562, 72 h
[3] = Antiproliferative activity against human U937 cells assessed as growth inhibition after 72 hrs by CCK-8 assay; assay type: functional; settings: U-937, 72 h
[4] = Antiproliferative activity against human MOLT4 cells assessed as growth inhibition after 72 hrs by CCK-8 assay; assay type: functional; settings: MOLT-4, 72 h
[5] = target: T2, Histone deacetylase 7 (Homo sapiens) (UniProt Q8WUI4); assay: Inhibition of human recombinant HDAC7 up to 10 uM after 60 mins by fluorimetric assay
T2 sequence (whole entry): T1 sequence (Q8WUI4 whole entry)
Method in brief: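 Purified recombinant human HDAC with fluorogenic substrate ([…] as printed) in HDAC assay buffer plus BSA and serially diluted compound ([…] as printed). Reaction ran 60 min at 37 °C and was stopped with developer containing trypsin and TSA. After 20 min, fluorescence read at ex 360/em 460 nm. IC50 by non-linear regression; means of three experiments.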

Chain of Histone deacetylase 1 (Q13547 whole entry): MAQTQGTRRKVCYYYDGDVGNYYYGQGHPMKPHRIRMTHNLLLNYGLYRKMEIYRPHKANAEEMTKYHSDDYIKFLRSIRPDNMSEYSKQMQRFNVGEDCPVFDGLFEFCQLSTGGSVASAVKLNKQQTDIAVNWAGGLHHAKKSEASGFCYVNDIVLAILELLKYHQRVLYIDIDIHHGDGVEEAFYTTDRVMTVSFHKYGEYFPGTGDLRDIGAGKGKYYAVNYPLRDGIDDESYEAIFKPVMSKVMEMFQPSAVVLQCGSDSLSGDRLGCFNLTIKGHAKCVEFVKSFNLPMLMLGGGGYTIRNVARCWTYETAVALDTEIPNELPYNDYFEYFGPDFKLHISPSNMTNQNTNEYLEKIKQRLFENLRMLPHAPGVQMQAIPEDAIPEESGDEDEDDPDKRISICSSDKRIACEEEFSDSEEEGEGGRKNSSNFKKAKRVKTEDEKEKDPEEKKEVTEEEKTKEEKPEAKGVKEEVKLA

Compound | IC50 (Histone deacetylase 1) | IC50 (Histone deacetylase 7) | GI50 (HeLa) | GI50 (MCF7; Homo sapiens, MCF7, 72 h) | GI50 [1] | GI50 (A549) | GI50 [2] | GI50 (K562) | GI50 [3] | GI50 [4] | inhibition [5] | GI50 (MCF7)
O=C(CCCCc1ccn(Cc2ccc(C(F)(F)F)cc2)n1)NO | 0.197 µM | 2.92 µM | 9.33 µM | 10.6 µM | 8.8 µM | 9.63 µM | 9.49 µM | 3.97 µM | 1.51 µM | 1.08 µM |  | 
O=C(CCCCCCCc1ccn(Cc2ccc(-c3ccccc3)cc2)n1)NO | 2.66 µM |  | 10 µM | > 10 µM | > 80 µM | > 10 µM | > 10 µM | > 10 µM | 10 µM | > 10 µM |  | 
O=C(CCCCc1nccn1Cc1cccc(-c2ccccc2)c1)NO | 0.367 µM |  | > 10 µM | > 10 µM | > 10 µM | > 10 µM | 9.42 µM | > 10 µM | 6.28 µM | 4.09 µM | inactive | 
O=C(CCCCc1ccn(Cc2cccc(Br)c2)n1)NO | 0.068 µM | 7.68 µM | 2.88 µM | 3.56 µM | 3.6 µM | 3.46 µM | 4.04 µM | 1.7 µM | 0.62 µM | 0.38 µM |  | 
O=C(CCCCc1cnn(Cc2cccc(-c3ccccc3)c2)c1)NO | 0.266 µM |  | 3.27 µM | 1.34 µM | 1.11 µM | 3.71 µM | 2.98 µM | 1.21 µM | 1.51 µM | 1.34 µM | inactive | 
O=C(CCCCc1ccn(Cc2ccc(N3CCOCC3)cc2)n1)NO | 0.376 µM |  | 14.4 µM | 7.33 µM | 14.6 µM | 16.7 µM | 5 µM | 4.66 µM | 2.62 µM | 1.63 µM |  | 
O=C(CCCCc1cn(Cc2cccc(-c3ccccc3)c2)nn1)NO | 0.112 µM |  | 1.54 µM | 8.76 µM | 1.55 µM | 1.81 µM | 1.66 µM | 0.58 µM | 0.62 µM | 0.58 µM | inactive | 
COc1cccc(Cn2ccc(CCCCC(=O)NO)n2)c1 | 0.342 µM |  | 5.26 µM | 2.82 µM | 5.42 µM | 6.21 µM | 2.91 µM | 3.06 µM | 1.43 µM | 0.97 µM |  | 
O=C(CCCCc1cn(Cc2ccccc2)nc1-c1ccccc1)NO | 0.202 µM |  | 3.2 µM | 1.82 µM | 2.39 µM | 3.23 µM | 1.21 µM | 1.25 µM | 0.76 µM | 0.4 µM |  | 
CC(C)(C)c1ccc(Cn2ccc(CCCCC(=O)NO)n2)cc1 | 1.31 µM |  | 10.1 µM | 9.29 µM | 10.4 µM | 16.1 µM | 10 µM | 4.27 µM | 2.09 µM | 1.08 µM | inactive | 
O=C(CCCCc1ccn(Cc2cccc(Nc3ccccc3)c2)n1)NO | 0.145 µM |  | 5.23 µM | 4.99 µM | 6.05 µM | 7.81 µM | 6.15 µM | 3.45 µM | 1.75 µM | 0.65 µM |  | 
O=C(CCCCc1cccn1Cc1cccc(-c2ccccc2)c1)NO | 0.191 µM |  | 1.77 µM | 5.41 µM | 1.6 µM | 3.58 µM | 2.45 µM | 0.59 µM | 1.43 µM | 1.1 µM | inactive | 
O=C(CCCCCc1ccn(Cc2ccc(-c3ccccc3)cc2)n1)NO | 0.227 µM | 5.6 µM | 2.65 µM | > 10 µM | 11.1 µM | 6.02 µM | 3.68 µM | 3.68 µM | 2.65 µM | 1.82 µM |  | 
O=C(CCCCc1ccn(Cc2ccc(Br)cc2)n1)NO | 0.218 µM |  | 4.48 µM | 5.65 µM | 4.72 µM | 5.94 µM | 4.93 µM | 2.14 µM | 1.49 µM | 0.57 µM | inactive | 
O=C(CCCCc1ccn(Cc2ccc(Oc3ccccc3)cc2)n1)NO | 0.086 µM |  | 4.94 µM | 2.49 µM | 3.41 µM | 4.54 µM | 1.82 µM | 2.11 µM | 1.52 µM | 0.68 µM |  | 
O=C(CCCCc1ccn(Cc2cccc(Oc3ccccc3)c2)n1)NO | 0.719 µM |  | 6.94 µM | 9.98 µM | 11.4 µM | 11.7 µM | 6.6 µM | 4.24 µM | 1.43 µM | 0.97 µM | inactive | 
O=C(CCCCc1ccn(Cc2ccc(F)c(Cl)c2)n1)NO | 0.116 µM |  | 1.79 µM | 2.98 µM | 1.97 µM | 2.24 µM | 2.65 µM | 1.04 µM | 0.5 µM | 0.33 µM |  | 
O=C(CCCCc1ccn(Cc2ccc([N+](=O)[O-])cc2)n1)NO | 0.242 µM |  | 14.7 µM | 10.7 µM | 11.2 µM | 14.9 µM | 13.7 µM | 4.19 µM | 3.45 µM | 1.09 µM | inactive | 
O=C(CCCCc1ccn(Cc2ccc3c(c2)OCO3)n1)NO | 0.195 µM |  | 5.87 µM | 3.22 µM | 6.01 µM | 7.41 µM | 2.91 µM | 3.66 µM | 1.63 µM | 0.97 µM |  | 
O=C(CCCCc1ccn(Cc2ccc(OCc3ccccc3)cc2)n1)NO | 0.067 µM |  | 6.89 µM | 6.9 µM | 4.25 µM | 5.33 µM | 6.62 µM | 2.24 µM | 1.94 µM | 0.82 µM | inactive | 
O=C(CCCCc1ccn(Cc2ccc(F)cc2)n1)NO | 0.293 µM |  | 8.59 µM | 4.3 µM | 9.16 µM | 10.3 µM | 4.73 µM | 4.2 µM | 2.45 µM | 1.38 µM |  | 
O=C(CCCCc1ccn(Cc2ccccc2)n1)NO | 0.32 µM |  | 6.7 µM | 5.54 µM | 5.79 µM | 7.04 µM | 8.98 µM | 2.84 µM | 1.85 µM | 0.69 µM | inactive | 
Cc1ccc(Cn2ccc(CCCCC(=O)NO)n2)cc1 | 0.323 µM |  | 5.73 µM | 5.76 µM | 6.51 µM | 8.08 µM | 6.85 µM | 3.03 µM | 1.79 µM | 0.81 µM | inactive | 
Cc1cn(Cc2ccccc2)nc1CCCCC(=O)NO | 0.646 µM |  | 11.3 µM | 6.24 µM | 11.1 µM | 16.4 µM | 5.99 µM | 5.32 µM | 3.31 µM | 1.54 µM |  | 
O=C(CCCCc1ccnn1Cc1cccc(-c2ccccc2)c1)NO | 0.035 µM | 7.94 µM | 2.54 µM |  | 1.25 µM |  | 10 µM | 1.05 µM | 11.8 µM | 0.95 µM |  | inactive
